From ChEMBL document CHEMBL5653631, “A Potent and Selective ULK1 Inhibitor Suppresses Autophagy and Sensitizes Cancer Cells to Nutrient Stress” (iScience, 2018) come the findings set out here.

For assay [1], the target named is Platelet-derived growth factor receptor alpha (Homo sapiens) (UniProt P16234). Put plainly: Inhibition of human recombinant PDGFRa at 40 nM related to control ULK1.
Assay [2] has as its target Mitogen-activated protein kinase 8 (Homo sapiens) (UniProt P45983). Put plainly: Inhibition of human recombinant JNK1 at 40 nM related to control ULK1.
The next assay is filed under the species Homo sapiens. Briefly: Inhibition of human recombinant ABL at 40 nM in presence of ATP by radiometric assay relative to control. In outline:
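Radiometric activity assays in a panel of 327 human recombinant kinases, each run in duplicate at one inhibitor concentration. Activity remaining is expressed as percent of vehicle control, and percent inhibition is calculated as 100% minus percent activity remaining.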

Assay [3] has as its target T1, Ephrin type-B receptor 1 (Homo sapiens) (UniProt P54762).
T1 sequence (whole entry): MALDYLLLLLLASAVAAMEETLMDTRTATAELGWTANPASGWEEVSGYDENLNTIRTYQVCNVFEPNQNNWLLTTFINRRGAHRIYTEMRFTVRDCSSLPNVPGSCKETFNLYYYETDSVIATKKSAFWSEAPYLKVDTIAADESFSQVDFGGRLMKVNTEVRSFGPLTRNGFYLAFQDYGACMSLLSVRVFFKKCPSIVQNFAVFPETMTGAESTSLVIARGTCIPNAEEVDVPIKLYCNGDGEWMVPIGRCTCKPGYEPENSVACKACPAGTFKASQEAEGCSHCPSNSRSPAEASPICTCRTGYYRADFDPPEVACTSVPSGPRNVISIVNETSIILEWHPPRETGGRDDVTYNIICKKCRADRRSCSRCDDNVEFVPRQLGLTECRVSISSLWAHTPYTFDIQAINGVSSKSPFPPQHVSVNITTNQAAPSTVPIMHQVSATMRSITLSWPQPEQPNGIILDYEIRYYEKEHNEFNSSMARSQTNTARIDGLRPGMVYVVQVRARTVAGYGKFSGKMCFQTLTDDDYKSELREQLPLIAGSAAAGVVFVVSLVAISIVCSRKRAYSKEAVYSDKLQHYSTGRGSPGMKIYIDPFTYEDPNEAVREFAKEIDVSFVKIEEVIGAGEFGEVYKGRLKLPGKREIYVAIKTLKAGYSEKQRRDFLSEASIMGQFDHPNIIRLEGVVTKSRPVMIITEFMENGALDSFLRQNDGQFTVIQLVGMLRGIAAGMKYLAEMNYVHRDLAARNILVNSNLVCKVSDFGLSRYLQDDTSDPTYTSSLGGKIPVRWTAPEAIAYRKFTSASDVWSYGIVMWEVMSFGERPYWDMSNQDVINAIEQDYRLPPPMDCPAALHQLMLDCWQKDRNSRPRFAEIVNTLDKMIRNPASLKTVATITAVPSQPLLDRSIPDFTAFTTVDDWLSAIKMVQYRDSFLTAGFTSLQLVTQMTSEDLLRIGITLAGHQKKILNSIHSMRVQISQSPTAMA
Put plainly: Inhibition of human recombinant EphB1 at 40 nM related to control ULK1.

Assay [4] concerns the target Tyrosine-protein kinase CSK (Homo sapiens) (UniProt P41240). Briefly: Inhibition of human recombinant CSK at 40 nM in presence of ATP by radiometric assay relative to control.
Assay [5] has as its target Calcium/calmodulin-dependent protein kinase kinase 2 (Homo sapiens) (UniProt Q96RR4). Put plainly: Inhibition of human recombinant CaMKK2 at 40 nM in presence of ATP by radiometric assay relative to control.
Assay [6] concerns the target MAP kinase-activated protein kinase 3 (Homo sapiens) (UniProt Q16644). Briefly: Inhibition of human recombinant MAPKAPK3 at 500 nM related to control ULK1.
Assay [7] addresses T2, Serine/threonine-protein kinase 17B (Homo sapiens) (UniProt O94768).
T2 sequence (whole entry): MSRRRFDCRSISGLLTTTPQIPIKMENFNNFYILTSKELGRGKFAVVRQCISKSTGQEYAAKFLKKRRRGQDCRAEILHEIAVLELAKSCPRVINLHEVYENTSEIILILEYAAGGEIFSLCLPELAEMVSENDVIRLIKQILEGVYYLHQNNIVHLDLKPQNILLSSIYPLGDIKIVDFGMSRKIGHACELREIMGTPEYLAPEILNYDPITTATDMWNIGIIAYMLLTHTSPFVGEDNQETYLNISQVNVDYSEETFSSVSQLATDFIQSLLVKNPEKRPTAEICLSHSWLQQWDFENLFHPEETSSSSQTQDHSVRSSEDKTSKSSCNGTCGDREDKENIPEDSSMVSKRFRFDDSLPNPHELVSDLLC
Briefly: Inhibition of human recombinant DRAK2 at 500 nM related to control ULK1.

The target in assay [8] is Protein kinase C theta type (Homo sapiens) (UniProt Q04759). Put plainly: Inhibition of human recombinant PKCt at 500 nM related to control ULK1.
Assay [9] addresses High affinity nerve growth factor receptor (Homo sapiens) (UniProt P04629). Put plainly: Inhibition of human recombinant TRKA at 500 nM in presence of ATP by radiometric assay relative to control.
Assay [10] addresses Cyclin-dependent kinase 4 (Homo sapiens) (UniProt P11802). Put plainly: Inhibition of human recombinant CDK4 at 15 nM in presence of ATP by radiometric assay relative to control.
Assay [11] has as its target Serine/threonine-protein kinase 10 (Homo sapiens) (UniProt O94804). Briefly: Inhibition of human recombinant LOK at 15 nM in presence of ATP by radiometric assay relative to control.
Assay [12] concerns the target T3, Interleukin-1 receptor-associated kinase 4 (Homo sapiens) (UniProt Q9NWZ3).
T3 sequence (whole entry): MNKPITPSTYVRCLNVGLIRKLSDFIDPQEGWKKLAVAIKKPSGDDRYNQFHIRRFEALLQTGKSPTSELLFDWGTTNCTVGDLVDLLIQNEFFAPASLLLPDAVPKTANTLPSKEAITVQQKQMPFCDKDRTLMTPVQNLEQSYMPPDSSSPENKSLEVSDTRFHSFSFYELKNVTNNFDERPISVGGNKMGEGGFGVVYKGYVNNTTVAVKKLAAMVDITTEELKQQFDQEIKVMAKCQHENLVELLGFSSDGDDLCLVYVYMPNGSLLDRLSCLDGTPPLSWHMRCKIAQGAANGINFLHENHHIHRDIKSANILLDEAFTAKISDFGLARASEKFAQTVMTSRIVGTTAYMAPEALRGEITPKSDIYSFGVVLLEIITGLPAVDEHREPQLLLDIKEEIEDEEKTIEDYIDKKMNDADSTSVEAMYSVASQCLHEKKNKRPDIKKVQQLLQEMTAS
Briefly: Inhibition of human recombinant IRAK4 at 15 nM in presence of ATP by radiometric assay relative to control.

Assay [13] has as its target Wee1-like protein kinase (Homo sapiens) (UniProt P30291). Put plainly: Inhibition of human recombinant Wee1 at 15 nM related to control ULK1.
Assay [14] deals with Tyrosine-protein kinase Tec (Homo sapiens) (UniProt P42680). Put plainly: Inhibition of human recombinant TEC at 15 nM in presence of ATP by radiometric assay relative to control.
Sequence of Tyrosine-protein kinase Tec (Homo sapiens) (P42680 whole entry, looked up): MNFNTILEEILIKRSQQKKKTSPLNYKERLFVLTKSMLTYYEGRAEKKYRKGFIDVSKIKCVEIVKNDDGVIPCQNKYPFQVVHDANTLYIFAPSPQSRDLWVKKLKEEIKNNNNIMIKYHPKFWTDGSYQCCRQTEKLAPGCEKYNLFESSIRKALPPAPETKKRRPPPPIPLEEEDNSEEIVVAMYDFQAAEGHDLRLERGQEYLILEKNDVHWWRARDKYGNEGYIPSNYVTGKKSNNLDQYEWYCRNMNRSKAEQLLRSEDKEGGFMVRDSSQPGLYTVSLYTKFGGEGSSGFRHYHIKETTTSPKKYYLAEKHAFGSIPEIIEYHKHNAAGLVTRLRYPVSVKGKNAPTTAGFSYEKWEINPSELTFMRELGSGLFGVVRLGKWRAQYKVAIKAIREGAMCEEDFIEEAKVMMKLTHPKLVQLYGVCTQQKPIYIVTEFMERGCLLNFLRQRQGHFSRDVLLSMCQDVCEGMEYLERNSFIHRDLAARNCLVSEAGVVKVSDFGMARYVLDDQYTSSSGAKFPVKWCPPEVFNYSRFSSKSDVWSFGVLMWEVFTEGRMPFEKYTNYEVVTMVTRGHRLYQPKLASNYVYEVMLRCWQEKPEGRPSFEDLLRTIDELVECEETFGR

Sequence of Tyrosine-protein kinase CSK (Homo sapiens) (P41240 2-450 limits assumed): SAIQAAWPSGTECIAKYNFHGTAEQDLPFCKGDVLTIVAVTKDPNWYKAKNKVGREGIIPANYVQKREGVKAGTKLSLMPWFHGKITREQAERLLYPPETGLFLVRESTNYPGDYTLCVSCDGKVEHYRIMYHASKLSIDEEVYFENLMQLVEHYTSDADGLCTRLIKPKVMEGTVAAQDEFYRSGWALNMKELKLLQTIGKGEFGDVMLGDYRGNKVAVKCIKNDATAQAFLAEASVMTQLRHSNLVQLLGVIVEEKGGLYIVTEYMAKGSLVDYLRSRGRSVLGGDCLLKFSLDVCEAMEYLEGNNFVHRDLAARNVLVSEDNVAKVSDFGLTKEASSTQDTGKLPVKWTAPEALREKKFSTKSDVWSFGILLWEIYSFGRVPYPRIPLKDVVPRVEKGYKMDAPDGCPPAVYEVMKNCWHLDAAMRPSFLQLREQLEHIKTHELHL
Sequence of Protein kinase C theta type (Homo sapiens) (Q04759 whole entry, looked up): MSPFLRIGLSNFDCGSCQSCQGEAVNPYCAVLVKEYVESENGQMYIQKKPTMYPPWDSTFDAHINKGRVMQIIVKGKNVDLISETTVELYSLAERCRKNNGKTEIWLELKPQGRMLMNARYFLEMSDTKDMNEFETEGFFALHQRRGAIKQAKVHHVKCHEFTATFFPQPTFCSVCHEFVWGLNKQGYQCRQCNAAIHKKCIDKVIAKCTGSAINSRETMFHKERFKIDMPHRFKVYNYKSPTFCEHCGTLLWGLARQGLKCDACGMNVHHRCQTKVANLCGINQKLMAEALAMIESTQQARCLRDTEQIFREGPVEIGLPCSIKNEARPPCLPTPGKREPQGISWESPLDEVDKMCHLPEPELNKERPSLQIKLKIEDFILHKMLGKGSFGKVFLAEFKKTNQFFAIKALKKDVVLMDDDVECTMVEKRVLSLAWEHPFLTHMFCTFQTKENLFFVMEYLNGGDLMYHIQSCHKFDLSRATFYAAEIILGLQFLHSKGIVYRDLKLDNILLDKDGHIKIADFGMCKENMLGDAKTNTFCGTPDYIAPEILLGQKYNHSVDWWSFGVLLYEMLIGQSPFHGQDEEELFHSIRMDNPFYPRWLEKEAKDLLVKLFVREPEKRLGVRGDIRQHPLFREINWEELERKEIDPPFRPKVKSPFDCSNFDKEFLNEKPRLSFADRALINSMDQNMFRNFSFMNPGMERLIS
Sequence of Calcium/calmodulin-dependent protein kinase kinase 2 (Homo sapiens) (Q96RR4 2-588 limits assumed): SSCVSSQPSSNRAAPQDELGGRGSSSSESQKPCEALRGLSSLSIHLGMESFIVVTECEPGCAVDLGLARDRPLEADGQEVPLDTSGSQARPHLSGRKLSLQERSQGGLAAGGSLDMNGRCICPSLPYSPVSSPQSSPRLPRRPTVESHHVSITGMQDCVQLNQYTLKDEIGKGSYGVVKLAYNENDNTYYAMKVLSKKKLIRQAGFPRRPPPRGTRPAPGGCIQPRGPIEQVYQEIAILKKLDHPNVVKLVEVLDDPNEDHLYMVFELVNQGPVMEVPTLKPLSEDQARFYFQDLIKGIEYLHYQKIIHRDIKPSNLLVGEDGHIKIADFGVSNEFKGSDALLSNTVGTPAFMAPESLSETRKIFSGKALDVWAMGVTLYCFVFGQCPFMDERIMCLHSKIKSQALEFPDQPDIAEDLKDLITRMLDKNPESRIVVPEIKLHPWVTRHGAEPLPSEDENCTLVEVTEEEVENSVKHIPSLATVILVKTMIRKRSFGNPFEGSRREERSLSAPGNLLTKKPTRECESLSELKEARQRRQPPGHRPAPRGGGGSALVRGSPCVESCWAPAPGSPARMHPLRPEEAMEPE
Sequence of Wee1-like protein kinase (Homo sapiens) (P30291 whole entry, looked up): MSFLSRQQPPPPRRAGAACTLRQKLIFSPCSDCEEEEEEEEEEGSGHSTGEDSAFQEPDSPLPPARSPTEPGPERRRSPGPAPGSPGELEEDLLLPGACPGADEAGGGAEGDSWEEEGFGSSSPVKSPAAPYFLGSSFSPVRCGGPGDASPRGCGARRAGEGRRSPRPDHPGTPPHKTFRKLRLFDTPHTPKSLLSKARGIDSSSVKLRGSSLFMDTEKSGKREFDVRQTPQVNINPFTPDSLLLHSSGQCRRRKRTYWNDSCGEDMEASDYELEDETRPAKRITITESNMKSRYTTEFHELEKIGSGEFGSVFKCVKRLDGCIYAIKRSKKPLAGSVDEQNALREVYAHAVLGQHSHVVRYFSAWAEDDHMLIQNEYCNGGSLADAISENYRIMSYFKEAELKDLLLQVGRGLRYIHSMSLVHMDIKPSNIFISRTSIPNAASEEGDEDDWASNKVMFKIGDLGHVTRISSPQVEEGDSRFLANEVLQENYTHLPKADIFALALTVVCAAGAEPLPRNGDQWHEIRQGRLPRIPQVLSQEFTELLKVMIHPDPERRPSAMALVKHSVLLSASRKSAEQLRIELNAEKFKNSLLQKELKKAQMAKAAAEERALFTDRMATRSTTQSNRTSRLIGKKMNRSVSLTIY
Sequence of MAP kinase-activated protein kinase 3 (Homo sapiens) (Q16644 whole entry, looked up): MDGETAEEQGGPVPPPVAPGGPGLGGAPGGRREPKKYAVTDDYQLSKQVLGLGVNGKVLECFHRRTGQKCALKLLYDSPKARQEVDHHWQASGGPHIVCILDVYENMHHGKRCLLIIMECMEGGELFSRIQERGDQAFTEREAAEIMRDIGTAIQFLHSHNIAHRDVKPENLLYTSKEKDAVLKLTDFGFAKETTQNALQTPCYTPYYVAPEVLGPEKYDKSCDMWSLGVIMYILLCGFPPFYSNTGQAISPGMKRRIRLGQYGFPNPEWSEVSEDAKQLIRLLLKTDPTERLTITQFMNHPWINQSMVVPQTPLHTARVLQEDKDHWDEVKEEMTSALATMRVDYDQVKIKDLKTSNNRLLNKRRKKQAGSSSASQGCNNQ
Sequence of Mitogen-activated protein kinase 8 (Homo sapiens) (P45983 whole entry): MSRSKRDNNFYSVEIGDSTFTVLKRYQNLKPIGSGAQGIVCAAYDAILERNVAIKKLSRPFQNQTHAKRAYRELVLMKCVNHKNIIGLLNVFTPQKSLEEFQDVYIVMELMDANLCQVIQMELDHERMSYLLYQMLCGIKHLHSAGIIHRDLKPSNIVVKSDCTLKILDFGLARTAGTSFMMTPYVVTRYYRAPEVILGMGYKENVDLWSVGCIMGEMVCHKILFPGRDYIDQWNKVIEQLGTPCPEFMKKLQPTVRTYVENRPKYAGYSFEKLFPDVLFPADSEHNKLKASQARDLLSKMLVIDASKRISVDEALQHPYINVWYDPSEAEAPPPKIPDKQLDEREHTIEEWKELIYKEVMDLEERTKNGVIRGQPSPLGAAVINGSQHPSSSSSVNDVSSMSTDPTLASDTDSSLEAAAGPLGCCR
Sequence of High affinity nerve growth factor receptor (Homo sapiens) (P04629 33-796 limits assumed): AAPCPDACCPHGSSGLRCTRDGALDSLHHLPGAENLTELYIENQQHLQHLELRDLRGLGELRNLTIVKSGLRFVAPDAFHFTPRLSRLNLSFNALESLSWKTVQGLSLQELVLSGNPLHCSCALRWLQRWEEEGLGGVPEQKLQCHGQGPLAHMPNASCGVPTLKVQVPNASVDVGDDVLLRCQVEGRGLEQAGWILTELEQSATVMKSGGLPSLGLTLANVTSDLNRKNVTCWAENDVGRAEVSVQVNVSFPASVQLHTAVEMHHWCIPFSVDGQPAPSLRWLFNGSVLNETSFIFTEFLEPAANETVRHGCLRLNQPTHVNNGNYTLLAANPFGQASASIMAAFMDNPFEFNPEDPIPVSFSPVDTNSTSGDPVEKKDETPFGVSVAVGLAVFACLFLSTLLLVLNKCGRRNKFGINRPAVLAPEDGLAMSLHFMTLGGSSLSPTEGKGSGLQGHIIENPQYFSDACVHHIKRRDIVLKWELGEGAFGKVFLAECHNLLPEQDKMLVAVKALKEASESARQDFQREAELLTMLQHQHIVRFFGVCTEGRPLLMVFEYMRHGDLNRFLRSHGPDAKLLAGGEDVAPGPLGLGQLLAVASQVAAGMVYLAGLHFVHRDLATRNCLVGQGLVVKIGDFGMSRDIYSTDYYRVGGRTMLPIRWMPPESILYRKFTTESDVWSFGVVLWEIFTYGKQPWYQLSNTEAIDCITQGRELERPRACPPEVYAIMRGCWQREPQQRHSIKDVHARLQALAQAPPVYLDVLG
Sequence of Cyclin-dependent kinase 4 (Homo sapiens) (P11802 whole entry): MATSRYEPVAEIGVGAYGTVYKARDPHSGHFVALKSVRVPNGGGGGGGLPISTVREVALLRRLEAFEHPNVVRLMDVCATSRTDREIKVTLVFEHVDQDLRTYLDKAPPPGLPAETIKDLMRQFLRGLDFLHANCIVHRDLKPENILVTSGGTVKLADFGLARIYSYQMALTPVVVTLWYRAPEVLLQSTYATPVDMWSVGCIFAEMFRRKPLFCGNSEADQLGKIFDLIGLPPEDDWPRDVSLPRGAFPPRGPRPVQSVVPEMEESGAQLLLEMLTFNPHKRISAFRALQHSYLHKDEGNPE

The inhibition is the percentage by which the read-out fell short of the control. Consider `O=C(N[C@@H](C1CC1)C(F)(F)F)c1cc(-c2cnn3cc(-c4ccc(F)cc4)cnc23)cs1`, for which the fold change (FC) worked out at 0 in assay [1], 0 in assay [2] and 0.01 in assay [3]. Further, the inhibition in the assay filed under Homo sapiens was found to be 12%; in assay [4], 0%; in assay [5], 0%.
On to `CNC(=O)c1ccccc1Oc1nc(Nc2cc(OC)c(OC)c(OC)c2)ncc1Br`, for which the results for the fold change (FC) in assay [6], in [7] and in [8] were 0, 0.08 and 0, respectively. Moreover, in assay [9], the inhibition was found to be 52%.
Take `CC(C)[C@H](NC(=O)c1cc(-c2cnn3cc(-c4ccc(OCCN5CCCCC5)cc4)cnc23)cs1)C(F)(F)F`: the inhibition in assay [10] stood at 11%; in [11] it was 0%; in assay [12], 0%; in assay [14] it was 0%. The fold change (FC) in [13] turned out to be 0.17.
